# Screening results: PubChem, Johns Hopkins Ion Channel Center
# TRPC4 act – activators of mouse TRPC4 channel, primary screen, Fluo4 calcium, HEK293 TRPC4beta/mu-opioid cells | B-score at 10 µM | AID 2237, 2010 | Fluo4 calcium fluorescence; hits give high values | Short transient receptor potential channel 4 (Mus musculus), Q9QUQ5 | actives 0.49% (n = 310,000);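 active = B-score above 5 SD of library B-scores, and initial fluorescence ratio not above library mean plus 5 SD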;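 note: positive B-score marks a calcium rise read as TRPC4 activation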
#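 Assay system – TRPC4beta and mu-opioid receptor HEK293 stable cells · Measured by – Fluo4 fluorescence, kinetic · Schedule – dye loading 45 min room temperature, 110 s kinetic read · Read-out – B-scored integrated calcium fluorescence ratio · Controls – buffer and maximal DAMGO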
# TRPC6 act – mouse TRPC6 channel activators, primary screen, cell-based, HEK293, membrane potential dye | Short transient receptor potential channel 6 (Mus musculus), Q61143 | HEK293-TRPC6 membrane potential dye fluorescence; hits give high values | B-score at 10 µM | actives 0.13% (n = 310,000) | AID 2550, 2010;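 active = B-score of the integrated fluorescence ratio above library mean plus 3 SD, and starting fluorescence ratio within library mean plus 5 SD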;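 note: higher score means more depolarization so channel activation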
# Target sequence (Q61143 whole entry, looked up): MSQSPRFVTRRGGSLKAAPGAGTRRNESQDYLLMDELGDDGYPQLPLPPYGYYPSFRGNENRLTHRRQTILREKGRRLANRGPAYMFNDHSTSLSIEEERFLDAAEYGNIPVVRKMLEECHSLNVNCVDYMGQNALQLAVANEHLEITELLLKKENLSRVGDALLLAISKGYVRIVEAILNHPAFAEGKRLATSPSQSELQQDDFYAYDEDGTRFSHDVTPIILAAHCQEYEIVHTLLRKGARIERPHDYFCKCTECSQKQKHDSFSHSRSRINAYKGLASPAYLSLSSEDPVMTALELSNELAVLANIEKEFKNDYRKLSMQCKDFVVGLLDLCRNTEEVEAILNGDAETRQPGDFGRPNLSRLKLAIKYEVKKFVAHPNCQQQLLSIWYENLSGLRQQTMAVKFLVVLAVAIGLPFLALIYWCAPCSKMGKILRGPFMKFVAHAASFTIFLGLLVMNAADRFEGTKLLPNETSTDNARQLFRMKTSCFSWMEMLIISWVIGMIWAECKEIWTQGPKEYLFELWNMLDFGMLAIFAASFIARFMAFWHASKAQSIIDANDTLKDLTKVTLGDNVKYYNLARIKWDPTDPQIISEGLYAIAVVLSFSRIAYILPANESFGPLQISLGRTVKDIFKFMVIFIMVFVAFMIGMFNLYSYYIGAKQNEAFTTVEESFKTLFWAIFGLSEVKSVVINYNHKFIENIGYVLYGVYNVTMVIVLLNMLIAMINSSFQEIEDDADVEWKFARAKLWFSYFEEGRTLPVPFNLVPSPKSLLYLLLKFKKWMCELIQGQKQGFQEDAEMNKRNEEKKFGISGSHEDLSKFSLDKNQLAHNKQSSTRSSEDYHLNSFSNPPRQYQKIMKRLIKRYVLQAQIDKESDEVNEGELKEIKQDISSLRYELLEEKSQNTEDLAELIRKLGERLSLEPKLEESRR
# Kir21 block – inhibitors of mouse Kir2.1 inward-rectifier potassium channel; actives 0.85% (n = 310,000); B-score at 10 µM; HEK293-Kir2.1, FluxOR thallium flux fluorescence; hits give low values; AID 1672, 2009; Inward rectifier potassium channel 2 (Mus musculus), P35561;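 active = fluorescence ratio B-score at or below minus 3 SD of library scores, with starting-brightness B-score within 2 SD, cut at about -4.2 in these data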;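 note: channel flux triggered by added potassium and thallium sulfate stimulus; B-score of peak minus minimum fluorescence over baseline after thallium stimulus; more negative B-score means stronger Kir2.1 block with less thallium influx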
# TRPC4 block – inhibitors of mouse TRPC4 channel, primary screen, Fluo4 calcium, HEK293 TRPC4beta/mu-opioid cells | actives 0.39% (n = 300,000) | AID 2247, 2010 | B-score at 10 µM | DAMGO-evoked Fluo4 calcium flux; hits give low values | Short transient receptor potential channel 4 (Mus musculus), Q9QUQ5;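 active = B-score over 3 SD under the library average, no early fluorescence shift, positive overall ratio signal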
#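 Signal: kinetic Fluo4 fluorescence imaging of calcium influx. Material: stable TRPC4beta/mu-opioid receptor HEK293 cells. Probe or stimulus: DAMGO in two steps, submaximal then maximal.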
# TRPC6 inh – mouse TRPC6 channel inhibitors, primary screen, cell-based, HEK293, membrane potential dye | B-score at 10 µM | actives 1.1% (n = 310,000) | Short transient receptor potential channel 6 (Mus musculus), Q61143 | ACh-evoked depolarization; hits give low values | AID 2553, 2010;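 active = B-score under library mean minus 3 SD, initial fluorescence not abnormally high, positive integrated signal ratio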;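 note: B-score derived from integrated fluorescence ratio over the kinetic read; more negative B-score means stronger inhibition of depolarization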
# TRPC4 PAM – positive allosteric modulators of TRPC4, primary screen, cell-based, mouse TRPC4beta, HEK293 mu-opioid, Fluo-4 calcium; actives 0.42% (n = 310,000); DAMGO EC20, Fluo-4 Ca2+ flux; hits give high values; B-score at 10 µM; AID 2227, 2009;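 active = B-score of calcium response area above 5 SD of library B-scores, with initial fluorescence ratio within 5 SD of library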;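 note: B-score of integrated fluorescence ratio over time as area under calcium response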
# TRPC4 sel inh 2 – second check of whether TRPC6 inhibitors also affect mouse TRPC4 | HEK293 TRPC4/MOR, membrane potential dye fluorescence; channel activated by saturating DAMGO dose | shares compounds with TRPC6 inh | AID 2776 | inhibition, % at 10 µM | actives 42% (n = 920);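 active = compounds whose fluorescence signal differed from control wells by over 3 SD, either direction, in both duplicate plates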
# TRPC4 spec – mouse TRPC4 modulation by TRPC6 hits, confirmation, selectivity assay for TRPC6 inhibitor project, cell-based, HEK293 TRPC4/mu-opioid, membrane potential dye | shares compounds with TRPC6 inh | membrane potential fluorescence | activity change, negative = inhibition, % at 10 µM | actives 61% (n = 920) | AID 2777, 2010;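 active = rise or fall in signal beyond 3 SD of buffer-only wells in both replicate plates, either sign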;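 note: integrated kinetic ratio of fluorescence range over baseline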
# HEK293 MPD ctr 2-1 – nonspecific membrane potential effects, parental HEK293, confirmation, counter-screen for TRPC6 inhibitor project, cell-based, second counter screen; shares compounds with TRPC6 inh; parental HEK293 membrane potential dye fluorescence; maximal acetylcholine challenge after compound addition; signal change vs control, % at 10 µM; actives 31% (n = 920); AID 2779, 2010;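 active = membrane potential signal moving either way by over 3 SD of the maximum-effect control, in both duplicate plates, meaning non-specific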
# HEK293 MPD ctr-1 – membrane potential modulation in parental HEK293, confirmation, counter-screen for TRPC6 inhibitor project, cell-based; shares compounds with TRPC6 inh; parental HEK293 membrane potential dye fluorescence; membrane potential signal change, % at 10 µM; actives 60% (n = 920);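 active = membrane potential signal shifting up or down by more than 3 SD of buffer-only wells, on both duplicate plates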
# HEK293 MPD ctr-2 – parental HEK293 membrane potential modulation, confirmation, counter-screen for TRPC6 modulator project, cell-based. shares compounds with TRPC6 inh. membrane potential dye fluorescence. membrane potential signal change, % at 10 µM. actives 51% (n = 2,400);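 active = membrane potential signal moves up or down beyond 5 SD from buffer-only wells, on both duplicate plates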
# HEK293 MPD ctr 2-2 – parental HEK293 nonspecific activity of TRPC6 modulators, second screen | shares compounds with TRPC6 inh | membrane potential dye fluorescence; after compound, maximal acetylcholine stimulation | inhibition, % at 10 µM | actives 14% (n = 2,400) | AID 488926;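 active = membrane potential signal drops by more than 5 SD from the mean control signal, in both duplicate plates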;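 note: plate controls were acetylcholine ECmax control wells for no effect and buffer only wells for full effect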
# TRPC4/MOR mod – TRPC4 modulation by TRPC6 hit compounds, confirmation, selectivity assay for TRPC6 modulator project, cell-based, HEK293 TRPC4/mu-opioid, membrane potential dye, mouse. shares compounds with TRPC6 inh. membrane potential fluorescence. percent change from control (negative = decrease, positive = increase), % at 10 µM. actives 69% (n = 2,400). AID 488927, 2010;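 active = membrane potential signal moved up or down beyond 5 SD of buffer control wells, in both duplicate plates, actives on both sides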;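 note: plate controls were assay buffer wells for no effect and DAMGO maximal-effect wells for full effect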
# TRPC4 ctr inh 2 – mouse TRPC4 off-target activity of TRPC6 modulators, second screen | shares compounds with TRPC6 inh | HEK293 TRPC4/mu-opioid, membrane potential dye fluorescence; stimulated with maximal-effect DAMGO | inhibition, % at 10 µM | actives 55% (n = 2,400);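 active = drop in membrane potential signal beyond 5 SD of the control wells in both duplicate plates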;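 note: TRPC4 counter screen for TRPC6 hits run under conditions tuned for TRPC6 not TRPC4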
# TRPC6 inh conf – mouse TRPC6 channel inhibitors, confirmation, HEK293 cells, membrane potential dye, duplicate; shares compounds with TRPC6 inh; ACh-evoked depolarization; inhibition, % at 10 µM; actives 43% (n = 3,300); AID 488960, 2010;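 active = fluorescence ratio falls more than 5 SD below the full-stimulation control mean, in both duplicate runs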;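 note: integrated fluorescence ratio of peak minus minimum over baseline after agonist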
# TRPC6 act confirm – mouse TRPC6 channel activators, confirmation, HEK293 cells, membrane potential dye, duplicate | shares compounds with TRPC6 inh | HEK293-TRPC6 membrane potential dye fluorescence, FDSS | activation, % at 10 µM | actives 11% (n = 2,800) | AID 488961, 2010;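 active = ratio signal rise beyond 5 SD above unstimulated control wells' mean, seen in both duplicate runs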;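 note: plate controls were buffer EC0 wells for no effect and acetylcholine ECmax response for full effect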
# * = called active by the depositor; i = inactive; / = not tested or not shown; + = active, no number. Hits are enriched below; roughly 2.9% of the tested compounds scored in any of these assays.
SMILES,TRPC4 act,TRPC6 act,Kir21 block,TRPC4 block,TRPC6 inh,TRPC4 PAM,HEK293 MPD ctr-2,HEK293 MPD ctr 2-2,TRPC4/MOR mod,TRPC4 ctr inh 2,TRPC6 inh conf,TRPC6 act confirm,others
COc1ccccc1CNC(=O)COC(=O)c1cc([N+](=O)[O-])ccc1N1CCOCC1,i,i,0.92,i,-5.1*,i,i,i,14%*,i,i,/,
O=C(/C=C/c1ccccc1)NC(=S)NNC(=O)Cc1cccs1,i,i,1.3,i,i,i,/,/,/,/,/,/,
COc1ccc(C(C(=O)NCCC(C)C)N(CCN2CCOCC2)C(=O)Cn2nnc3ccccc32)c(OC)c1 (stereo not drawn),i,28*,0.81,i,i,i,484%*,i,86%*,i,i,298%*,
O=C(NC1CCCCC1)C(c1ccccc1)N(Cc1ccco1)C(=O)Cn1cnc2ccccc21 (stereo not drawn),i,17*,1.5,i,i,i,277%*,i,119%*,i,i,109%*,
O=C(C1=C[C@@H](c2ccc(C(F)(F)F)cc2)C[C@@H](OCCCCO)O1)N1CCOCC1,i,i,-0.03,i,i,i,/,/,/,/,/,/,
CN(C)c1cc(-c2ccccc2)nc(N)n1,i,i,-0.29,i,-6.5*,i,-72%*,i,-14%*,51%*,i,i,
O=c1c2ccccc2sc2ccc(NCCCN3CCOCC3)cc12,i,34*,-5.8,i,i,i,940%*,i,190%*,80%*,/,365%*,
O=C(C1CCN(S(=O)(=O)c2cnc[nH]2)CC1)N(CCc1ccccc1)Cc1ccccc1,i,i,-0.58,i,i,i,/,/,/,/,/,/,
Cc1ccsc1C(=O)C1CCCN(Cc2cccn2-c2ccc(Cl)cn2)C1 (stereo not drawn),i,i,-4.6*,i,-6*,i,i,i,i,90%*,54%*,/,
Cc1cc(=O)n2c3ccccc3n(CC(O)CN3CCN(Cc4ccccc4)CC3)c2c1C#N (stereo not drawn),i,i,-1.3,i,-9.5*,i,-157%*,i,-36%*,65%*,i,i,
Cc1ccc2nc(C)c3c(c2c1)COC3,i,i,2.3,i,-6.3*,i,-165%*,84%*,-27%*,47%*,44%*,i,
Cc1nnc(SC/C=C/c2ccccc2)n(N)c1=O,i,i,-2.4,i,i,i,/,/,/,/,/,/,
O=C(CSc1nnc(-c2ccccc2)n1CC1CCCO1)N1CCCC1 (stereo not drawn),i,i,0.54,i,i,i,/,/,/,/,/,/,
Cc1ccc(NC(=S)N(CCCN(C)C)Cc2cc3cc4c(cc3[nH]c2=O)OCO4)cc1,i,i,-1.2,i,i,i,/,/,/,/,/,/,
NC(=O)CSc1nnc(-c2ccccc2)c(-c2ccccc2)n1,i,i,-0.87,i,i,i,/,/,/,/,/,/,
Cc1cc(/C=C2\SC(=S)NC2=O)c(C)[nH]1,i,27*,-0.56,i,-6.4*,i,782%*,+,107%*,42%*,i,164%*,
CC[n+]1c(/C=C/Nc2ccccc2)sc2ccccc21,i,i,0.17,i,-8.5*,i,/,/,/,/,i,i,TRPC4 sel inh 2=76%*;TRPC4 spec=-20%*;HEK293 MPD ctr 2-1=i;HEK293 MPD ctr-1=-361%*
CC(=O)NNC(=O)c1csc(-c2csc(C)n2)n1,i,i,0.57,i,i,i,/,/,/,/,/,/,
COc1ccc(S(=O)(=O)NCCc2ccco2)cc1OC,i,i,0.05,i,i,i,/,/,/,/,/,/,
